{
  "source": "ChEMBL document CHEMBL4359917",
  "about": "“Design, synthesis, and biological evaluation of novel benzodiazepine derivatives as anticancer agents through inhibition of tubulin polymerization in vitro and in vivo” (Eur J Med Chem, 2019)",
  "key": {"A549 [1]": {"system": "A549", "test": "Induction of apoptosis in human A549 cells assessed as early apoptotic cells at 5 nM after 24 hrs by annexin V-FITC/propidium iodide staining based flow cytometry (reference value: 0.19 %)", "format": "functional", "how_it_was_run": "(§1)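 A549 cells treated at 1, 5 or 10 nM for 24 or 48 h, then analysed by flow cytometry. Quadrants: upper left necrotic, upper right late apoptotic, bottom left live, bottom right early apoptotic. Three experiments; representative results shown.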"}, "in vitro": {"test": "in vitro", "conditions": "Sprague-Dawley, rat, liver microsomes"}, "HeLa": {"system": "HeLa", "test": "Antiproliferative activity against human HeLa cells assessed as cell growth inhibition measured after 48 hrs by MTT assay", "format": "functional, cell-based", "how_it_was_run": "(§2)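 Cancer cell lines exposed to compounds for 48 h; viability read by MTT assay. IC50 reported as mean ± SD from at least three independent experiments.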"}, "A549 [2]": {"system": "A549", "test": "Induction of apoptosis in human A549 cells assessed as necrotic cells at 10 nM after 48 hrs by annexin V-FITC/propidium iodide staining based flow cytometry (reference value: 0.03 %)", "format": "functional", "how_it_was_run": "as §1"}, "A549 [3]": {"system": "A549", "test": "Induction of apoptosis in human A549 cells assessed as necrotic cells at 10 nM after 24 hrs by annexin V-FITC/propidium iodide staining based flow cytometry (reference value: 0.03 %)", "format": "functional", "how_it_was_run": "as §1"}, "A549 [4]": {"system": "A549", "test": "Induction of apoptosis in human A549 cells assessed as necrotic cells at 1 nM after 48 hrs by annexin V-FITC/propidium iodide staining based flow cytometry (reference value: 0.03 %)", "format": "functional", "how_it_was_run": "as §1"}, "A549 [5]": {"system": "A549", "test": "Induction of apoptosis in human A549 cells assessed as late apoptotic cells at 1 nM after 24 hrs by annexin V-FITC/propidium iodide staining based flow cytometry (reference value: 0.02 %)", "format": "functional", "how_it_was_run": "as §1"}, "A549 [6]": {"system": "A549", "test": "Induction of apoptosis in human A549 cells assessed as necrotic cells at 5 nM after 24 hrs by annexin V-FITC/propidium iodide staining based flow cytometry (reference value: 0.03 %)", "format": "functional", "how_it_was_run": "as §1"}, "A549 [7]": {"system": "A549", "test": "Induction of apoptosis in human A549 cells assessed as late apoptotic cells at 10 nM after 48 hrs by annexin V-FITC/propidium iodide staining based flow cytometry (reference value: 0.02 %)", "format": "functional", "how_it_was_run": "as §1"}, "HCT-116": {"system": "HCT-116", "test": "Antiproliferative activity against human HCT116 cells assessed as cell growth inhibition measured after 48 hrs by MTT assay", "format": "functional, cell-based", "conditions": "HCT-116, 48 h", "how_it_was_run": "as §2"}, "A549 [8]": {"system": "A549", "test": "Cell cycle arrest in human A549 cells assessed as increase in cell accumulation at G2/M phase measured after 24 to 48 hrs by RNase/propidium iodide staining based flow cytometry analysis", "format": "functional"}, "A549 [9]": {"system": "A549", "test": "Disruption of microtubule organization in human A549 cells assessed as appearance of dotted disorder formations at 10 nM measured after 24 hrs by immunofluorescence laser confocal microscopy analysis", "format": "functional, cell-based", "how_it_was_run": "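A549 cells plated in confocal dishes and exposed to DMSO or compound at 1, 5 or 10 nM for 24 h. Cells were fixed, immunostained for microtubules and imaged by laser confocal microscopy. Performed three times.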"}, "A549 [10]": {"system": "A549", "test": "Induction of apoptosis in human A549 cells assessed as early apoptotic cells at 1 nM after 48 hrs by annexin V-FITC/propidium iodide staining based flow cytometry (reference value: 0.19 %)", "format": "functional", "how_it_was_run": "as §1"}, "A549 [11]": {"system": "A549", "test": "Induction of apoptosis in human A549 cells assessed as necrotic cells at 1 nM after 24 hrs by annexin V-FITC/propidium iodide staining based flow cytometry (reference value: 0.03 %)", "format": "functional", "how_it_was_run": "as §1"}, "A549 [12]": {"system": "A549", "test": "Induction of apoptosis in human A549 cells assessed as live cells at 10 nM after 24 hrs by annexin V-FITC/propidium iodide staining based flow cytometry (reference value: 99.75 %)", "format": "functional", "how_it_was_run": "as §1"}, "A549 [13]": {"system": "A549", "test": "Induction of apoptosis in human A549 cells assessed as late apoptotic cells at 10 nM after 24 hrs by annexin V-FITC/propidium iodide staining based flow cytometry (reference value: 0.02 %)", "format": "functional", "how_it_was_run": "as §1"}, "A549 [14]": {"system": "A549", "test": "Induction of apoptosis in human A549 cells assessed as late apoptotic cells at 5 nM after 24 hrs by annexin V-FITC/propidium iodide staining based flow cytometry (reference value: 0.02 %)", "format": "functional", "how_it_was_run": "as §1"}, "A549 [15]": {"system": "A549", "test": "Induction of apoptosis in human A549 cells assessed as live cells at 10 nM after 48 hrs by annexin V-FITC/propidium iodide staining based flow cytometry (reference value: 99.75 %)", "format": "functional", "how_it_was_run": "as §1"}, "A549 [16]": {"system": "A549", "test": "Cell cycle arrest in human A549 cells assessed as increase in cell accumulation at G2/M phase at 1 to 10 nM by RNase/propidium iodide staining based flow cytometry analysis", "format": "functional", "conditions": "TDE = time-dependent effect"}, "[17]": {"test": "Half-life in Sprague-Dawley rat liver microsomes in presence of NADPH by HPLC-UV-MS analysis", "format": "ADME, Microsome", "how_it_was_run": "(§3)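 Compound incubated with rat liver microsomes in buffer containing an NADPH regenerating system. Percentage of parent remaining was determined at time points up to 180 min, and half-life was derived.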"}, "HepG2": {"system": "HepG2", "test": "Antiproliferative activity against human HepG2 cells assessed as cell growth inhibition measured after 48 hrs by MTT assay", "format": "functional, cell-based", "conditions": "HepG2, 48 h", "how_it_was_run": "as §2"}, "A549 [18]": {"system": "A549", "test": "Cell cycle arrest in human A549 cells assessed as appearance of hypodiploid DNA content at sub G1 phase at 1 to 10 nM after 48 hrs by RNase/propidium iodide staining based flow cytometry analysis", "format": "functional"}, "A549 [19]": {"system": "A549", "test": "Induction of apoptosis in human A549 cells assessed as early apoptotic cells at 10 nM after 24 hrs by annexin V-FITC/propidium iodide staining based flow cytometry (reference value: 0.19 %)", "format": "functional", "how_it_was_run": "as §1"}, "MDA-MB-231": {"system": "MDA-MB-231", "test": "Antiproliferative activity against human MDA-MB-231 cells assessed as cell growth inhibition measured after 48 hrs by MTT assay", "format": "functional, cell-based", "conditions": "MDA-MB-231, 48 h", "how_it_was_run": "as §2"}, "A549 [20]": {"system": "A549", "test": "Induction of apoptosis in human A549 cells assessed as early apoptotic cells at 1 nM after 24 hrs by annexin V-FITC/propidium iodide staining based flow cytometry (reference value: 0.19 %)", "format": "functional", "how_it_was_run": "as §1"}, "A549 [21]": {"system": "A549", "test": "Induction of apoptosis in human A549 cells assessed as live cells at 5 nM after 48 hrs by annexin V-FITC/propidium iodide staining based flow cytometry (reference value: 99.75 %)", "format": "functional", "how_it_was_run": "as §1"}, "[22]": {"test": "Metabolic stability in Sprague-Dawley rat liver microsomes assessed as parent compound remaining after 90 mins in presence of NADPH by HPLC-UV-MS analysis", "format": "ADME, Microsome", "conditions": "read-out: Stability", "how_it_was_run": "as §3"}, "A549 [23]": {"system": "A549", "test": "Induction of apoptosis in human A549 cells assessed as early apoptotic cells at 5 nM after 48 hrs by annexin V-FITC/propidium iodide staining based flow cytometry (reference value: 0.19 %)", "format": "functional", "how_it_was_run": "as §1"}, "A549 [24]": {"system": "A549", "test": "Induction of apoptosis in human A549 cells assessed as live cells at 1 nM after 24 hrs by annexin V-FITC/propidium iodide staining based flow cytometry (reference value: 99.75 %)", "format": "functional", "how_it_was_run": "as §1"}, "[25]": {"test": "Metabolic stability in Sprague-Dawley rat liver microsomes assessed as parent compound remaining after 30 mins in presence of NADPH by HPLC-UV-MS analysis", "format": "ADME, Microsome", "conditions": "read-out: Stability", "how_it_was_run": "as §3"}, "[26]": {"test": "Metabolic stability in Sprague-Dawley rat liver microsomes assessed as parent compound remaining after 60 mins in presence of NADPH by HPLC-UV-MS analysis", "format": "ADME, Microsome", "conditions": "read-out: Stability", "how_it_was_run": "as §3"}, "A549 [27]": {"system": "A549", "test": "Induction of apoptosis in human A549 cells assessed as live cells at 5 nM after 24 hrs by annexin V-FITC/propidium iodide staining based flow cytometry (reference value: 99.75 %)", "format": "functional", "how_it_was_run": "as §1"}, "[28]": {"test": "Metabolic stability in Sprague-Dawley rat liver microsomes assessed as parent compound remaining after 120 mins in presence of NADPH by HPLC-UV-MS analysis", "format": "ADME, Microsome", "conditions": "read-out: Stability", "how_it_was_run": "as §3"}},
  "note": "The source made the active and inactive calls. The rule behind the calls is not given here.",
  "data": [
    {"smiles": "COc1ccc2c(c1O)NC(=O)CN=C2c1cc(OC)c(OC)c([Se]C)c1", "values": [
      {"measurement": "Activity", "setting": "A549 [1]", "result": 13.15, "unit": "%"},
      {"measurement": "remaining at 3 h", "setting": "in vitro", "result": 50.4, "unit": "%"},
      {"measurement": "IC50", "setting": "HeLa", "result": 8.3, "unit": "nM"},
      {"measurement": "Activity", "setting": "A549 [2]", "result": 3.61, "unit": "%"},
      {"measurement": "Activity", "setting": "A549 [3]", "result": 0.09, "unit": "%"},
      {"measurement": "Activity", "setting": "A549 [4]", "result": 0.28, "unit": "%"},
      {"measurement": "Activity", "setting": "A549 [5]", "result": 0.17, "unit": "%"},
      {"measurement": "Activity", "setting": "A549 [6]", "result": 0.03, "unit": "%"},
      {"measurement": "Activity", "setting": "A549 [7]", "result": 19.15, "unit": "%"},
      {"measurement": "IC50", "setting": "HCT-116", "result": 8.9, "unit": "nM"},
      {"measurement": "Activity", "setting": "A549 [8]", "result": "Dose-dependent effect"},
      {"measurement": "Activity", "setting": "A549 [9]", "result": "Active"},
      {"measurement": "Activity", "setting": "A549 [10]", "result": 13.64, "unit": "%"},
      {"measurement": "Activity", "setting": "A549 [11]", "result": 0.04, "unit": "%"},
      {"measurement": "Activity", "setting": "A549 [12]", "result": 76.72, "unit": "%"},
      {"measurement": "Activity", "setting": "A549 [13]", "result": 0.13, "unit": "%"},
      {"measurement": "Activity", "setting": "A549 [14]", "result": 0.32, "unit": "%"},
      {"measurement": "Activity", "setting": "A549 [15]", "result": 11.84, "unit": "%"},
      {"measurement": "Activity", "setting": "A549 [16]", "result": "Tde"},
      {"measurement": "half-life", "setting": "[17]", "result": 161, "unit": "min"},
      {"measurement": "IC50", "setting": "HepG2", "result": 12.6, "unit": "nM"},
      {"measurement": "Activity", "setting": "A549 [18]", "result": "Active"},
      {"measurement": "Activity", "setting": "A549 [19]", "result": 23.06, "unit": "%"},
      {"measurement": "IC50", "setting": "MDA-MB-231", "result": 15.5, "unit": "nM"},
      {"measurement": "Activity", "setting": "A549 [20]", "result": 5.71, "unit": "%"},
      {"measurement": "Activity", "setting": "A549 [21]", "result": 57.32, "unit": "%"},
      {"measurement": "remaining at 1.5 h", "setting": "[22]", "result": 75.9, "unit": "%"},
      {"measurement": "Activity", "setting": "A549 [23]", "result": 28.68, "unit": "%"},
      {"measurement": "Activity", "setting": "A549 [24]", "result": 94.08, "unit": "%"},
      {"measurement": "remaining at 0.5 h", "setting": "[25]", "result": 95.6, "unit": "%"},
      {"measurement": "remaining at 1 h", "setting": "[26]", "result": 86.3, "unit": "%"},
      {"measurement": "Activity", "setting": "A549 [27]", "result": 86.5, "unit": "%"},
      {"measurement": "remaining at 2 h", "setting": "[28]", "result": 66.1, "unit": "%"}
    ]}
  ]
}
